Assay outcomes deposited in PubChem BioAssay by Johns Hopkins Ion Channel Center.
RGS4 inh: inhibitors of human RGS4 | P49798 | HEK293 M3R/RGS4 inducible, Fluo-4 calcium flux; hits give high values; triggered by carbachol at its EC20 | B-score at 10 µM | 0.45% of 310,000 active;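 active means B-score, a plate-corrected calcium signal, over three deviations above library mean, with baseline fluorescence within five deviations of library mean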;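 further: RGS4 expression induced by doxycycline in cells with stable M3 receptor; B-score is computed from the integrated fluorescence ratio over baseline after carbachol; higher B-score means a larger calcium signal and so more RGS4 inhibition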
Target sequence (P49798 whole entry, looked up): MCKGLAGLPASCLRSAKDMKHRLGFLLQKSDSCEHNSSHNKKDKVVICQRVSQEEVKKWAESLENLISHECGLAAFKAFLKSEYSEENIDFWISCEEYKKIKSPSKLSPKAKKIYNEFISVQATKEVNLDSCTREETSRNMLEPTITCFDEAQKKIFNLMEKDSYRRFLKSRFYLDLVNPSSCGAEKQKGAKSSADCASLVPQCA
MrgX1 allo act: human MrgX1 positive allosteric modulation, primary screen | MrgX1-HEK293, Fluo-4 calcium flux, FDSS; hits give high values | B-score at 10 µM | Q96LB2 | 0.63% of 310,000 active;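 active means plate-corrected calcium response at least 3 library SD above typical, normal starting fluorescence, not activating the receptor alone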;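 further: compound read alongside a low EC10 to EC30 dose of BAM8-22 agonist; peak minus trough fluorescence over baseline measured at the second addition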
Target sequence (Q96LB2 whole entry, looked up): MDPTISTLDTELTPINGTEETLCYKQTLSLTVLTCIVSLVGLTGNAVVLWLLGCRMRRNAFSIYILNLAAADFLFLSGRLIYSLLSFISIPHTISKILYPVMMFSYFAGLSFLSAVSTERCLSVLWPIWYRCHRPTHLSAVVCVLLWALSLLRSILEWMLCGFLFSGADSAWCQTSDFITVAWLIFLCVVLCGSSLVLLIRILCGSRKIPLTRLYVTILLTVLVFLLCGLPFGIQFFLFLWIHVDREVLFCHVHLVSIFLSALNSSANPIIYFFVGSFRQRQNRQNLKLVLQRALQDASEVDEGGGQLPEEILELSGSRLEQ
RGS4 act: potentiators or activators of RGS4 | B-score at 10 µM | HEK293 M3R/inducible RGS4, carbachol calcium flux Fluo4; hits give low values | 0.92% of 310,000 active;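 active means B-score of the integrated calcium signal more than 4 SD below the library mean, with starting fluorescence not abnormally high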;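 further: negative B-score means reduced calcium response which marks RGS4 activation or potentiation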
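Assay system: HEK293 FlpIn-TREx cells, stable M3R, doxycycline-inducible RGS4 / Probe or stimulus: carbachol, ECmax concentration / Times: overnight RGS4 induction, 30 min dye load 37 °C, 20 min compound RT / Signal: kinetic calcium fluorescence imaging with Fluo4-AM dye, 2 µM / Measure: Agonist-evoked peak-minus-minimum fluorescence over baseline, integrated ratio, B score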
MrgX1 antag: antagonists of human MrgX1 receptor. Q96LB2. MRGX1-HEK293 calcium flux, Fluo-4, BAM8-22 antagonism; hits give low values. B-score at 10 µM. 1.3% of 310,000 active;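 active means calcium-response B-score plate-corrected more than 3 library SD below zero, starting fluorescence within 5 deviations, no agonist response on first addition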;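 further: peak minus trough fluorescence over baseline after final BAM8-22 challenge near maximal dose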
MrgX1 agonist: agonists of human MrgX1 receptor | MrgX1-HEK293 cells, Fluo-4 calcium fluorescence, agonist mode; hits give high values | B-score at 10 µM | Q96LB2 | 0.44% of 310,000 active;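 active means calcium response B-score plate-corrected fluorescence ratio at least 3 library SD, with starting fluorescence B-score inside 5 SD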
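Material – MrgX1-expressing HEK293 cells · Input – 15,000 cells seeded per well · Dosing – compound as first of three additions · Times – overnight seeding, then 1 h dark dye loading · Measured by – kinetic Fluo-4 NW fluorescence of intracellular calcium · Read-out – B-scored fluorescence response ratio · Benchmarks – positive and negative control wells on each plate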
MrgX1 PAM conf: human MrgX1 positive allosteric modulation, re-confirmation; shares compounds with MrgX1 allo act; MrgX1-HEK293, Fluo-4 calcium fluorescence, FDSS; activation (ratio percentage), % at 10 µM; 13% of 1,200 active;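 active means ratio at least 3 SD above the weak peptide control, stable starting fluorescence, no direct agonism earlier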;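 further: compound followed by low BAM8-22 agonist challenge near EC20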
HEK293 Ca flux: activity in parental HEK293 cells lacking MrgX1 | shares compounds with MrgX1 antag | Fluo-4 calcium fluorescence, FDSS | fluorescence ratio F(max-min)/F0 at 10 µM | 2% of 4,000 active;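 active means duplicate-averaged calcium fluorescence ratio at least three times the standard deviation of buffer wells, a nonspecific response in parental cells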
HEK293 Ca counter: MrgX1 allosteric activator counter-screen hit in parental HEK293 cells | shares compounds with MrgX1 antag | parental HEK293 calcium flux, Fluo-4 fluorescence ratio; hits give high values | fluorescence ratio F(max-min)/F0 at 10 µM | 0.4% of 4,000 active | AID 624114;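 active means calcium fluorescence ratio, averaged over duplicates, at least 3 SD of the buffer-well ratio, meaning a nonspecific response in receptor-free cells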;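 further: untransfected parental HEK293 lacking MrgX1 used as counterscreen for MrgX1 allosteric activators; fluorescence change taken during the second addition on a kinetic imager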
HEK293 Ca cntr2: activity in parental HEK293 cells lacking MrgX1 receptor; shares compounds with MrgX1 antag; Fluo-4 calcium fluorescence (FDSS); hits give high values; fluorescence ratio F(max-min)/F0 at 10 µM; 8.7% of 4,000 active; AID 624115;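 active means calcium fluorescence ratio at least three times the spread of buffer wells, meaning a non-specific response in parental cells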
Large screens that a line does not name were inactive (follow-up assays come after a bar, where shown). This is a sample that favours compounds with a hit; in the whole collection about 3.5% have one here.

CC1CCN(C(=O)c2ccc(-c3ccccc3Cl)o2)CC1	MrgX1 allo act 7.6 | MrgX1 PAM conf inactive | HEK293 Ca flux inactive | HEK293 Ca counter inactive | HEK293 Ca cntr2 inactive
CCC(C)[C@H](NC(=O)Nc1ccccc1F)C(=O)OC (some centres undefined)	none
O=C(NC12CC3CC(CC(C3)C1)C2)c1ccc(-c2ccccc2Cl)o1	MrgX1 allo act 6.7 | MrgX1 PAM conf inactive | HEK293 Ca flux inactive | HEK293 Ca counter inactive | HEK293 Ca cntr2 inactive
Cc1cc(Cl)cc(Br)c1OCCCCn1cncn1	MrgX1 allo act 6.9 | MrgX1 PAM conf inactive | HEK293 Ca flux inactive | HEK293 Ca counter inactive | HEK293 Ca cntr2 inactive
O=C(N[C@@H](Cc1c[nH]c2ccccc12)C(=O)O)c1ccccc1Cl	MrgX1 allo act 17 | MrgX1 PAM conf inactive | HEK293 Ca flux inactive | HEK293 Ca counter inactive | HEK293 Ca cntr2 inactive
COc1cc(C(=O)NCCNc2nc3ccc(C)cc3cc2C#N)cc(OC)c1OC	none
c1nc(N2CCC3(CC2)OCCO3)c2c3c(sc2n1)CCCC3	MrgX1 allo act 17 | MrgX1 PAM conf inactive | HEK293 Ca flux inactive | HEK293 Ca counter inactive | HEK293 Ca cntr2 inactive
O=c1c2ccccc2c2ccccc2c(=O)n1CC1CCCO1 (centres undefined)	MrgX1 allo act 9.2 | MrgX1 PAM conf inactive | HEK293 Ca flux inactive | HEK293 Ca counter inactive | HEK293 Ca cntr2 inactive
COc1ccc(N=C2NC(=O)CS2)c([N+](=O)[O-])c1	none
O=C(NCCO)C(=O)Nc1cc2c3c(c1)CCC(=O)N3CCC2	none
Cc1ccc(S(=O)(=O)NNC(=O)C(O)(c2ccccc2)c2ccccc2)cc1	none
CCN(CC(=O)Nc1c(F)cccc1F)C(=O)c1ccc(C(F)(F)F)cc1	MrgX1 allo act 8.1 | MrgX1 PAM conf inactive | HEK293 Ca flux inactive | HEK293 Ca counter inactive | HEK293 Ca cntr2 inactive
Cc1coc2cc3oc(=O)c(Cc4ccccc4)c(C)c3cc12	none
CCOc1cc(/C=N/NC(=O)c2cccc(S(=O)(=O)N3CCCC3)c2)ccc1OCC(=O)N(C)C	none
O=c1c2ccccc2oc2cc(OCc3cccc(F)c3)cc(O)c12	none
O=C(CN(C1CCCCC1)C1CCCCC1)N1CCc2ccccc2C1	MrgX1 allo act 8.8 | MrgX1 PAM conf inactive | HEK293 Ca flux inactive | HEK293 Ca counter inactive | HEK293 Ca cntr2 inactive
Nc1ccc(-c2nc3ccccc3o2)cc1	none
Nc1c(C(=O)Nc2ccc(Br)cc2)sc2nc(-c3ccco3)ccc12	none
COc1cccc(CN2CC(C(=O)N(C)Cc3nc4ccc(F)cc4[nH]3)CCC2=O)c1 (centres undefined)	MrgX1 allo act 7 | MrgX1 PAM conf inactive | HEK293 Ca flux inactive | HEK293 Ca counter inactive | HEK293 Ca cntr2 inactive
CCSc1nc2ccccc2n1CCOc1ccccc1	none
COc1ccc(OC)c(S(=O)(=O)N2CCCC(C(=O)NCc3ccncc3)C2)c1 (centres undefined)	none
COc1ccc(NC(=O)CCC(=O)Nc2nnc(CC(C)C)s2)cc1Cl	none
CC(=O)[C@H]1CC[C@H]2[C@@H]3CCC4=CC(=O)CC[C@]4(C)[C@H]3[C@H](O)C[C@]12C	none
COc1ccc(OC)c(CN2CCN(C(=O)c3ccc(NS(=O)(=O)c4cccc([N+](=O)[O-])c4)cc3)CC2)c1	MrgX1 allo act 20 | MrgX1 PAM conf 38% | HEK293 Ca flux inactive | HEK293 Ca counter inactive | HEK293 Ca cntr2 inactive
O=C(Cn1cc2c(n1)CCCCC2)Nc1ccccc1Br	MrgX1 allo act 9.3 | MrgX1 PAM conf 23% | HEK293 Ca flux inactive | HEK293 Ca counter inactive | HEK293 Ca cntr2 inactive
CCOc1cc(CNc2ccc(S(N)(=O)=O)cc2)cc(Cl)c1OC	none
CC(=O)Nc1cccc(NC(=O)CCNC(=O)c2ccccc2)c1	none
OCC1(CCOc2ccccc2)CCN(Cc2cn[nH]c2-c2ccc(F)cc2)CC1	MrgX1 allo act 11 | MrgX1 PAM conf inactive | HEK293 Ca flux inactive | HEK293 Ca counter inactive | HEK293 Ca cntr2 inactive
COC(=O)CC1C(=O)NCCN1C(=O)c1cc(OC)c(OC)cc1OC (centres undefined)	none
O=C(COc1ccccc1Cl)NCCC1=CCCCC1	MrgX1 allo act 18 | MrgX1 PAM conf inactive | HEK293 Ca flux inactive | HEK293 Ca counter inactive | HEK293 Ca cntr2 inactive
Cc1ccc(S(=O)(=O)N(C)C)cc1NC(=O)COC(=O)c1ccc2c(c1)NC(=O)CS2	none
CN(C)CCCOc1ccc2c(c1)Sc1ccccc1CC2=O	MrgX1 allo act 8.5 | MrgX1 PAM conf inactive | HEK293 Ca flux inactive | HEK293 Ca counter inactive | HEK293 Ca cntr2 inactive
NCC(c1ccccc1)c1c[nH]c2ccccc12 (centres undefined)	none
CC(=O)Cn1cnc2c(cnn2-c2ccc(C)c(C)c2)c1=O	none
C=CCn1c(SCC(=O)N2CCc3ccccc3C2)nc2sc(CC)cc2c1=O	none
Cc1cccc(C(=O)N[C@H](C(=O)Nc2nccs2)C(C)C)c1	MrgX1 allo act 24 | MrgX1 PAM conf inactive | HEK293 Ca flux inactive | HEK293 Ca counter inactive | HEK293 Ca cntr2 inactive
CCn1cc(S(=O)(=O)Nc2cc(C(=O)OC)ccc2C)cn1	none
CC1CCN(S(=O)(=O)c2ccc(NC(=O)C3CSC4(C)CCC(=O)N34)cc2)CC1 (centres undefined)	none
Cc1nn(C)c(C(=O)NC2C3CC4CC(C3)CC2C4)c1Cl (centres undefined)	MrgX1 allo act 13 | MrgX1 PAM conf inactive | HEK293 Ca flux inactive | HEK293 Ca counter inactive | HEK293 Ca cntr2 inactive
COc1ccccc1NS(=O)(=O)c1cccc(NC(=O)c2[nH]c(C)c(C(C)=O)c2C)c1	MrgX1 allo act 7.4 | MrgX1 PAM conf inactive | HEK293 Ca flux inactive | HEK293 Ca counter inactive | HEK293 Ca cntr2 inactive
O=C(Nc1nc2ccc(F)cc2s1)c1cccs1	MrgX1 allo act 9.3 | MrgX1 PAM conf inactive | HEK293 Ca flux inactive | HEK293 Ca counter inactive | HEK293 Ca cntr2 inactive
OC(CN1CCCCC1)Cn1c2ccc(Cl)cc2c2cc(Cl)ccc21 (centres undefined)	MrgX1 allo act 6.7 | MrgX1 PAM conf inactive | HEK293 Ca flux inactive | HEK293 Ca counter inactive | HEK293 Ca cntr2 inactive
Nc1cc(Cl)ccc1Oc1ccccc1	MrgX1 allo act 20 | MrgX1 PAM conf inactive | HEK293 Ca flux inactive | HEK293 Ca counter inactive | HEK293 Ca cntr2 inactive
Cc1ccccc1CN1C(=O)c2ccccc2S(=O)c2ccc(C(=O)NCCCN3CCOCC3)cc21 (centres undefined)	none
